Activity calls are given as the source filed them. No cut-off for these calls is given here.
How the values were obtained:
Bel-7402 [1] = assay: Induction of apoptosis in human Bel7402 cells assessed as early apoptotic cells at 0.5 uM after 72 hrs by Annexin V-FITC/propidium iodide staining based flow cytometry (reference value: 1.65%); format: functional
Bel-7402 [2] = assay: Upregulation of caspase-9 level in human Bel7402 cells at 0.125 to 0.5 uM after 72 hrs by Western blot analysis; format: functional, cell-based
Procedure, shortened: (§1)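 Bel-7402 cells were treated for 72 h at the indicated concentrations (0.125–0.5 µM) and lysed. Lysates were cleared at 14,000 g for 10 min at 4 °C, and 25 µg protein per lane was run on 10% SDS-PAGE and transferred to nitrocellulose. Membranes were blocked in 5% milk, probed overnight at 4 °C with monoclonal antibodies, and detected by ECL. Densitometry was normalized to GAPDH.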

Bel-7402 [3] = assay: Induction of apoptosis in human Bel7402 cells assessed as necrotic cells at 0.5 uM after 72 hrs by Annexin V-FITC/propidium iodide staining based flow cytometry (reference value: 13.05%); format: functional
Bel-7402 [4] = assay: Cell cycle arrest in human Bel7402 cells assessed as accumulation at G2/M phase at 0.125 uM after 72 hrs by propidium iodide staining-based flow cytometric method (reference value: 23.71%); format: functional
Bel-7402 [5] = assay: Induction of mitochondrial membrane depolarization in human Bel7402 cells assessed as cells with mitochondrial membrane potential loss at 0.25 uM after 24 to 48 hrs by JC-1 staining based flow cytometric analysis (reference value: 6.17%); format: functional
Bel-7402 [6] = assay: Induction of apoptosis in human Bel7402 cells assessed as late apoptotic cells at 0.125 uM after 72 hrs by Annexin V-FITC/propidium iodide staining based flow cytometry (reference value: 2.82%); format: functional
Bel-7402 [7] = assay: Cell cycle arrest in human Bel7402 cells assessed as accumulation at S phase at 0.5 uM after 72 hrs by propidium iodide staining-based flow cytometric method (reference value: 37.02%); format: functional
Bel-7402 [8] = assay: Cell cycle arrest in human Bel7402 cells assessed as accumulation at G2/M phase at 0.5 uM after 72 hrs by propidium iodide staining-based flow cytometric method (reference value: 23.71%); format: functional
Bel-7402 [9] = assay: Downregulation of Bcl-2 level in human Bel7402 cells after 72 hrs by Western blot analysis; format: functional, cell-based; procedure, shortened: as §1
Bel-7402 [10] = assay: Induction of apoptosis in human Bel7402 cells assessed as viable cells at 0.25 uM after 72 hrs by Annexin V-FITC/propidium iodide staining based flow cytometry (reference value: 82.48%); format: functional; conditions: Bel-7402, 72 h, read-out: Activity
Bel-7402 [11] = assay: Antiproliferative activity against human Bel7402 cells after 72 hrs by MTT assay; format: functional, cell-based; conditions: Bel-7402, 72 h
Procedure, shortened: (§2)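 Cells pre-incubated 24 h at 37 °C in humidified 5% CO2, then exposed to compounds for 72 h. MTT (5 mg/mL) was added for 4 h, formazan was dissolved in DMSO, and OD was read at 570 nm. Vehicle control was 0.1% DMSO. IC50 was calculated from inhibition ratios as the mean ± SD of three independent experiments.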

[12] = Selectivity index, ratio of IC50 for human LO2 cells to IC50 for human Bel7402 cells; format: toxicity; conditions: LO2 cells versus Bel7402 cells, read-out: Ratio IC50
Procedure, shortened: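 Selectivity index = IC50(L-O2)/IC50(Bel-7402), both IC50s from the 72 h MTT assay (mean of three independent experiments).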

Bel-7402 [13] = assay: Induction of apoptosis in human Bel7402 cells assessed as chromatin condensation at 0.125 to 0.25 uM after 48 hrs by Hoechst 33258 staining based fluorescent microscopic method; format: functional, cell-based
Procedure, shortened: (§3)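 Bel-7402 cells were seeded and grown 24 h, treated at 0.125, 0.25 and 0.5 µM for 48 h, then harvested by mild trypsinization and washed in PBS. They were stained with Hoechst 33258 for 15 min at room temperature in the dark and examined by fluorescence microscopy with a DAPI filter. Untreated cells served as control.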

Bel-7402 [14] = assay: Induction of apoptosis in human Bel7402 cells assessed as cell shrinkage at 0.125 to 0.25 uM after 48 hrs by Hoechst 33258 staining based fluorescent microscopic method; format: functional; procedure, shortened: as §3
Bel-7402 [15] = assay: Upregulation of caspase-3 level in human Bel7402 cells at 0.125 to 0.5 uM after 72 hrs by Western blot analysis; format: functional, cell-based; procedure, shortened: as §1
Bel-7402 [16] = assay: Induction of apoptosis in human Bel7402 cells assessed as late apoptotic cells at 0.25 uM after 72 hrs by Annexin V-FITC/propidium iodide staining based flow cytometry (reference value: 2.82%); format: functional
Bel-7402 [17] = assay: Upregulation of Bax level in human Bel7402 cells after 72 hrs by Western blot analysis; format: functional, cell-based; procedure, shortened: as §1
Bel-7402 [18] = assay: Induction of apoptosis in human Bel7402 cells assessed as reduction in number of adherent cells at 0.125 to 0.25 uM after 48 hrs by Hoechst 33258 staining based fluorescent microscopic method; format: functional, cell-based; procedure, shortened: as §3
Bel-7402 [19] = assay: Upregulation of p53 level in human Bel7402 cells after 72 hrs by Western blot analysis; format: functional, cell-based; procedure, shortened: as §1
Bel-7402 [20] = assay: Induction of apoptosis in human Bel7402 cells assessed as late apoptotic cells at 0.5 uM after 72 hrs by Annexin V-FITC/propidium iodide staining based flow cytometry (reference value: 2.82%); format: functional
Bel-7402 [21] = assay: Induction of apoptosis in human Bel7402 cells assessed as rupture of cell membrane at 0.5 uM after 48 hrs by Hoechst 33258 staining based fluorescent microscopic method; format: functional; procedure, shortened: as §3
Bel-7402 [22] = assay: Cell cycle arrest in human Bel7402 cells assessed as accumulation at G1 phase at 0.5 uM after 72 hrs by propidium iodide staining-based flow cytometric method (reference value: 39.28%); format: functional
Bel-7402 [23] = assay: Cell cycle arrest in human Bel7402 cells assessed as accumulation at S phase at 0.125 uM after 72 hrs by propidium iodide staining-based flow cytometric method (reference value: 37.02%); format: functional
Bel-7402 [24] = assay: Cell cycle arrest in human Bel7402 cells assessed as accumulation at G1 phase at 0.25 uM after 72 hrs by propidium iodide staining-based flow cytometric method (reference value: 39.28%); format: functional
Bel-7402 [25] = assay: Induction of mitochondrial membrane depolarization in human Bel7402 cells assessed as cell with intact mitochondrial membrane potential at 0.125 uM after 24 to 48 hrs by JC-1 staining based flow cytometric analysis (reference value: 98.83%); format: functional
Bel-7402 [26] = assay: Induction of apoptosis in human Bel7402 cells assessed as necrotic cells at 0.25 uM after 72 hrs by Annexin V-FITC/propidium iodide staining based flow cytometry (reference value: 13.05%); format: functional
PC-3 = assay: Antiproliferative activity against human PC3 cells after 72 hrs by MTT assay; format: functional, cell-based; conditions: PC-3, 72 h; procedure, shortened: as §2
Bel-7402 [27] = assay: Induction of apoptosis in human Bel7402 cells assessed as nuclear fragmentation at 0.5 uM after 48 hrs by Hoechst 33258 staining based fluorescent microscopic method; format: functional, cell-based; procedure, shortened: as §3
Bel-7402 [28] = assay: Induction of mitochondrial membrane depolarization in human Bel7402 cells assessed as cells with mitochondrial membrane potential loss at 0.5 uM after 24 to 48 hrs by JC-1 staining based flow cytometric analysis (reference value: 6.17%); format: functional
Bel-7402 [29] = assay: Induction of cyto-c accumulation in human Bel7402 cells cytosol at 0.125 to 0.5 uM after 72 hrs by Western blot analysis; format: functional, cell-based; procedure, shortened: as §1

Compound: C[C@H]1CCC/C=C/[C@@H]2C[C@H](O)C[C@H]2[C@H](OC(=O)c2ccc(N(CCCl)CCCl)cc2)/C=C/C(=O)O1
- Activity (Bel-7402 [1]): 39.11%
- Activity (Bel-7402 [2]): Active
- Activity (Bel-7402 [3]): 3.87%
- Activity (Bel-7402 [4]): 19.92%
- Activity (Bel-7402 [5]): 29.5%
- Activity (Bel-7402 [6]): 5.47%
- Activity (Bel-7402 [7]): 30.14%
- Activity (Bel-7402 [8]): 11.69%
- Activity (Bel-7402 [9]): Dose-dependent effect
- viability at 0.25 µM (Bel-7402 [10]): 62.9%
- IC50 (Bel-7402 [11]): 250 nM
- selectivity ratio [12]: 38.9
- Activity (Bel-7402 [13]): Active
- Activity (Bel-7402 [14]): Active
- Activity (Bel-7402 [15]): Active
- Activity (Bel-7402 [16]): 11.26%
- Activity (Bel-7402 [17]): Dose-dependent effect
- Activity (Bel-7402 [18]): Active
- Activity (Bel-7402 [19]): Dose-dependent effect
- Activity (Bel-7402 [20]): 18.48%
- Activity (Bel-7402 [21]): Active
- Activity (Bel-7402 [22]): 58.17%
- Activity (Bel-7402 [23]): 36.28%
- Activity (Bel-7402 [24]): 54.26%
- Activity (Bel-7402 [25]): 83.63%
- Activity (Bel-7402 [26]): 3.21%
- IC50 (PC-3): 9.37 µM
- Activity (Bel-7402 [27]): Active
- Activity (Bel-7402 [28]): 43.85%
- Activity (Bel-7402 [29]): Active
